# Screening data: PubChem, The Scripps Research Institute Molecular Screening Center
# This is a sample that favours compounds with a hit; in the whole collection about 3.2% have one here.
# ABHD4 inh – inhibitors of mouse ABHD4 | purified mABHD4, FP-Rh probe fluorescence polarization | hit rate 0.54% among 370,000 | AID 720543 | Q8VD66 | inhibition, % at 8.92 µM;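 active = inhibition exceeding the mean over every tested compound plus 3 SD, cut at about 30% in these data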;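 note: 0% = plate median of compound wells and 100% = S159A mutant with DMSO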
# Target sequence (Q8VD66 whole entry, looked up): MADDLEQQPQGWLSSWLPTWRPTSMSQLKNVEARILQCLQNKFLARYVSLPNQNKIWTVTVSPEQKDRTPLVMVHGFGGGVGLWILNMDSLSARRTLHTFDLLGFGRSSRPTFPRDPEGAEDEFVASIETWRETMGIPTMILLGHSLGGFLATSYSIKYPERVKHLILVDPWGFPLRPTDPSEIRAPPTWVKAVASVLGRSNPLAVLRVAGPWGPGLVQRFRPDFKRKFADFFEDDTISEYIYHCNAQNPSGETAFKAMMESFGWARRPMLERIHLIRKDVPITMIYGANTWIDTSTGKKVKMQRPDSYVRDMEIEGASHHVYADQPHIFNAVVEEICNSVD
#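 Assay system: mABHD4 protein; medium: HEPES pH 7.0, NaCl, Pluronic buffer; dosing: 8.92 µM, single dose; schedule: 45 min + 60 min at 25 °C; signal: FP readout, ex 525 nm / em 598 nm; read-out: normalized percent inhibition of probe labeling; repeats: single replicate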
# rCAG binder – binds r(CAG) RNA repeats; r(CAG) RNA repeat, TO-PRO-1 dye displacement fluorescence; inhibition, % at 3 µM; hit rate 1.3% among 370,000;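 active = inhibition above the plate cutoff, the mean of all test compounds on that plate plus 3 SD, cut at about 35% in these data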;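 note: 0% = DMSO alone and 100% = 100 µM mitoxantrone as full dye displacement; higher means more dye released from RNA so lower well fluorescence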
# DAGLB inhibitor – blocks human DAGLB lipase activity; Q8NCG7; HEK293T DAGLB membrane lysate, EnzChek fluorogenic substrate; inhibition, % at 5.17 µM; hit rate 0.059% among 340,000; in the data active = inhibition above about 34%;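 note: 0% = enzyme with vehicle and 100% = wells lacking enzyme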
# PRMT1 inh – inhibitors of human PRMT1 | hit rate 1.3% among 370,000 | inhibition, % at 2.79 µM | recombinant PRMT1, activity-based probe fluorescence polarization | AID 652257 | Q99873;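 active = inhibition above about 21% made by adding two undisclosed values, limit read from the data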
# Target sequence (Q99873 whole entry, looked up): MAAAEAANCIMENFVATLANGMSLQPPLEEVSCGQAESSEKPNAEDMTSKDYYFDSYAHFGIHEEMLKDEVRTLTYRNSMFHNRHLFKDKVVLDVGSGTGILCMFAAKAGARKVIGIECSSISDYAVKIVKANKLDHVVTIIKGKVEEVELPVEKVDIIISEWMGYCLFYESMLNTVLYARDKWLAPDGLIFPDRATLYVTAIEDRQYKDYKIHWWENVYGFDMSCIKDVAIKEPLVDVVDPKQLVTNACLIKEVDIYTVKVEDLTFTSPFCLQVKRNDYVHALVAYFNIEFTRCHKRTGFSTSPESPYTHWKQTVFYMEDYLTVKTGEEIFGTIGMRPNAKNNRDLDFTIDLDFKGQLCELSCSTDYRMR
# LEDGF integ inh – blocks HIV-1 LEDGF/p75-dependent DNA integration; TR-FRET IN-LEDGF/p75 DNA integration, Eu/Cy5; AID 743269; inhibition, % at 3.7 µM; hit rate 0.64% among 370,000;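 active = inhibition above the screen-wide mean plus 3 SD, cut at about 13% in these data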;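 note: signal is the Cy5 over europium emission ratio at 671 and 618 nm; 0% = plate median of compound wells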
# HTRA1 inhibitor – HTRA1 (human) protease inhibition; Q92743; recombinant HTRA1, FP-rhodamine activity-based probe, fluorescence polarization; inhibition, % at 5.96 µM; hit rate 0.5% among 340,000; AID 504803; in the data active = inhibition above about 36%;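 note: 0% = enzyme with DMSO and 100% = wells lacking enzyme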
# rCAG bind conf – r(CAG) RNA repeat binding, confirmation; shares compounds with rCAG binder; TO-PRO-1 dye displacement fluorescence; inhibition, % at 3 µM; hit rate 70% among 4,300;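 active = inhibition above a per-plate cutoff, the mean inhibition of sample wells plus 3 SD, cut at about 35% in these data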;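 note: loss of TO-PRO-1 fluorescence as compound displaces dye from 1x1 AA loop RNA; 0% = DMSO only wells and 100% = 100 µM mitoxantrone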
# DNA CAG counter – counter-screen for rCAG RNA binders: DNA CAG dye complex inhibitors. inhibition, % at 3 µM. hit rate 94% among 4,300. shares compounds with rCAG binder. d(CAG) DNA oligo TO-PRO-1 dye displacement, fluorescence;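 active = inhibition above its plate's cutoff, the mean test-well inhibition plus 3 SD, cut at about 4.8% in these data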;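 note: 0% = DNA dye mix with DMSO and 100% = 100 µM mitoxantrone; hits displace the dye from DNA and so lower well fluorescence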
# PRMT1 inh conf – PRMT1 (human) inhibition, FP confirmation; shares compounds with PRMT1 inh; recombinant His-PRMT1, activity-based probe fluorescence polarization; inhibition, % at 2.79 µM; hit rate 42% among 3,300;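 active = mean inhibition across replicates above the hit cutoff derived for the earlier primary screen, cut at about 22% in these data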
# mABHD4 conf – ABHD4 (mouse) inhibition, FP confirmation; shares compounds with ABHD4 inh; purified mABHD4, FP-Rh probe fluorescence polarization; inhibition, % at 8.92 µM; hit rate 55% among 1,800;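 active = mean inhibition across replicates above the hit cutoff set in the primary screen, cut at about 30% in these data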;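 note: 0% = wild-type ABHD4 with DMSO and 100% = catalytically dead S159A mutant with DMSO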
# IN multimer up – HIV-1 integrase multimerization activation, counter-screen | shares compounds with LEDGF integ inh | activation, % at 7.7 µM | AID 1053131 | hit rate 17% among 2,000 | TR-FRET HIV-1 integrase multimerization, biochemical; in the data active = activation above about 8.9%
# TR-FRET interf – optically interferes with TR-FRET readout in LEDGF counter-screen | AID 1053135 | 2,000 tested, under 10 active | TR-FRET optical interference counterscreen, HIV-1 IN multimerization | shares compounds with LEDGF integ inh | inhibition, % at 7.7 µM;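 active = inhibition above the mean over all tested compounds plus 3 SD, which no compound reached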;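 note: 0% = integrase with antibodies and DMSO and 100% = antibodies without integrase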
# LEDGF integ conf – confirmation of HIV-1 LEDGF/p75-dependent integration inhibitors. TR-FRET LEDGF/p75-dependent HIV-1 integration, biochemical. shares compounds with LEDGF integ inh. hit rate 36% among 2,000. inhibition, % at 3.7 µM; in the data active = inhibition above about 14%
# The depositor's hits bear a star; x = no result shown.
SMILES,ABHD4 inh,rCAG binder,DAGLB inhibitor,PRMT1 inh,LEDGF integ inh,HTRA1 inhibitor,rCAG bind conf,DNA CAG counter,PRMT1 inh conf,IN multimer up,TR-FRET interf,LEDGF integ conf,others
C=CCn1c(NC(=O)c2ccccc2Cl)c(C#N)c2nc3ccccc3nc21,-7,69*,1,0,30*,-1,67*,29*,x,-3,11,72*,
CC(C)CC(C(=O)Nc1oc(-c2ccco2)c(-c2ccco2)c1C#N)N1C(=O)c2ccccc2C1=O (configuration not stated),22,78*,3,25*,17*,-3,74*,36*,x,2,-9,9,
COc1ccc(-c2csc(Nc3ccc(S(=O)(=O)Nc4cc(C)on4)cc3)n2)cc1C,34*,93*,10,-1,2,-43,82*,43*,x,x,x,x,mABHD4 conf=29
O=C(Nc1cc(Cl)ccc1F)C1CCCN1S(=O)(=O)c1cccc2cccnc12 (configuration not stated),-1,1,x,-3,4,x,x,x,x,x,x,x,
O=C(COC(=O)c1ccccn1)c1ccc(Br)cc1,-5,-2,0,-2,4,8,x,x,x,x,x,x,
CCOC(=O)c1nccnc1C(=O)Nc1cccc(C(F)(F)F)c1,0,-5,-2,1,0,4,x,x,x,x,x,x,
CCn1c(SCC(=O)N2CCc3ccccc3C2)nc2sc(C)c(C)c2c1=O,-5,3,-4,-1,3,-8,x,x,x,x,x,x,
O=C(OCC(=O)N1N=C(c2ccc(Cl)cc2)CC1c1ccco1)c1ccco1 (configuration not stated),5,-4,-2,3,-3,-17,x,x,x,x,x,x,
O=c1nc2c(O)cccn2c2c1c(=O)[nH]c1ccccc12,0,40*,-6,34*,13,17,2,-1,34*,x,x,x,
COc1ccc(C2=NN(c3ccc(C(=O)O)cc3)C(c3ccc(OC)c(OC)c3)C2)cc1 (configuration not stated),69*,39*,5,0,4,-2,49*,14*,x,x,x,x,mABHD4 conf=78*
COc1cc(C=C2C(=O)C=CC2=O)ccc1O,37*,73*,x,91*,93*,x,10,5.4*,100*,7,-37,24*,mABHD4 conf=0
CCCNC(=O)c1cc(C2CCCN(C(=O)c3ccc4ccccc4c3)C2)on1 (configuration not stated),7,3,x,0,0,x,x,x,x,x,x,x,
Cc1ccc(-c2cc(C(=O)Nc3ccncc3)c3ccccc3n2)cc1,2,5,-1,-3,0,-13,x,x,x,x,x,x,
N=C1/C(=C\c2coc3ccccc3c2=O)C(=O)N=C2SC=CN12,-8,-126,-50,36*,15*,-13,x,x,32*,3,-15,26*,
Cc1sc(NC(=O)CCC(=O)O)c(C(N)=O)c1-c1ccccc1,3,1,-4,8,1,2,x,x,x,x,x,x,
CCOc1ccc(N2CSC3=C(C#N)C(c4ccco4)CC(=O)N3C2)cc1 (configuration not stated),19,69*,-1,71*,47*,2,48*,17*,70*,15*,-76,41*,
N/C(=N\O)c1cn(Cc2ccccc2Cl)c2ccccc12,-1,-2,0,-3,0,6,x,x,x,x,x,x,
Cc1ccc(C2CC(=O)N3CN(c4ccc(Br)cc4)CSC3=C2C#N)o1 (configuration not stated),9,63*,8,82*,43*,11,49*,18*,x,9,-43,40*,
N#Cc1c(SCC(=O)Nc2nccs2)sc2c(O)cc(=O)[nH]c12,-23,71*,10,51*,18*,-8,52*,24*,27*,44*,-156,34*,
Cc1cc(CN(C)C(=O)c2ccc(OC3CCN(Cc4ccccn4)CC3)cc2)on1,-1,-7,2,4,-2,6,x,x,x,x,x,x,
CC(=O)Nc1ccc(S(=O)(=O)C(C#N)c2nc3ccccc3nc2NCCCO)cc1 (configuration not stated),4,3,1,6,-3,3,x,x,x,x,x,x,
O=C(N/N=C/c1c(O)n(Cc2ccco2)c(=O)[nH]c1=O)c1ccccc1,16,50*,-1,33*,53*,14,30,11*,0,13*,-64,6,
COc1cc(C)c2c(c1C=O)Oc1c(c(C)c(O)c3c1C(O)OC3=O)OC2=O (configuration not stated),26,54*,24,38*,90*,8,34,7.0*,-5,1,-3,92*,
COc1ccc(N/C(N)=N/c2nc(C)cc(C)n2)c(OC)c1,4,10,0,-1,0,-7,x,x,x,x,x,x,
O=C(CCc1ccc(S(=O)(=O)N2CCOCC2)cc1)N/N=C/c1ccc(O)c(O)c1O,22,40*,12,33*,17*,10,46*,16*,50*,18*,-66,27*,
Cc1ccc(N(CC(=O)O)C2SC(=O)NC2=O)cc1 (configuration not stated),0,2,0,-2,-2,0,x,x,x,x,x,x,
COc1ccccc1Cc1c(-c2ccco2)nc2cc(C)c(Br)c(C)n12,11,31,x,32*,14*,x,x,x,25*,6,-22,21*,
CCc1ccccc1NC(=O)Nn1cnnc1,2,-5,3,2,-5,1,x,x,x,x,x,x,
CCCCCn1c(CN2CCN(C(=O)OCC)CC2)nc2c1c(=O)n(C)c(=O)n2C,7,-10,1,0,0,1,x,x,x,x,x,x,
O=C(Cc1nnc(NC(=O)c2ccccc2)s1)N/N=C/c1ccco1,-15,71*,4,41*,36*,4,6,5.7*,8,1,-5,3,
